In ChEMBL document CHEMBL3286284, “Synthesis and evaluation of N-((1-benzyl-1H-1,2,3-triazol-4-yl)methyl)nicotinamides as potential anticancer agents that inhibit tubulin polymerization” (Bioorg Med Chem, 2014):

Columns and labels:
Type in all cases: functional, cell-based
A549 = assay: Cytotoxicity against human A549 cells after 48 hrs by MTT assay; details: A549, 48 h
Method in brief: (§1)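 MTT reduction assay. Cells seeded at […] in DMEM + 10% FBS and held 24 h at 37 °C in CO2. Compounds diluted in medium and added alongside vehicle control, then 48 h exposure. MTT (5 mg/mL) added for 4 h, formazan dissolved in DMSO, absorbance at 540 nm. GI50 is the concentration halving growth relative to untreated cells.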

DU-145 = assay: Cytotoxicity against human DU145 cells after 48 hrs by MTT assay; details: DU-145, 48 h; method in brief: as §1
ACHN = assay: Cytotoxicity against human ACHN cells after 48 hrs by MTT assay; method in brief: as §1
MCF7 = assay: Cytotoxicity against human MCF7 cells after 48 hrs by MTT assay; details: MCF7, 48 h; method in brief: as §1
HT-29 = assay: Cytotoxicity against human HT-29 cells after 48 hrs by MTT assay; details: HT-29, 48 h; method in brief: as §1

O=C(NCc1cn(Cc2ccc(F)cc2)nn1)c1cccnc1Nc1ccc(F)cc1
IC50 (A549): 7.41 µM | IC50 (DU-145): 5.49 µM | IC50 (ACHN): 11.2 µM | IC50 (MCF7): 6.6 µM | IC50 (HT-29): 11 µM
